We go through one compound from ChEMBL document CHEMBL2029240 (ACS Med Chem Lett, 2011).

Each structure is given as a SMILES string. Activity calls are given as the source filed them. The calls are words filed in the database; no cut-off is given here.

Series [1] deals with C-C chemokine receptor type 2 (Mus musculus, UniProt P51683). As to the kind of experiment: Antagonist activity at mouse CCR2. The class given is functional. The essentials: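 Read-out was antagonism of CCR2-mediated chemotaxis in a mouse chemotaxis assay, with activity reported as IC50.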
Chain of C-C chemokine receptor type 2 (P51683 whole entry): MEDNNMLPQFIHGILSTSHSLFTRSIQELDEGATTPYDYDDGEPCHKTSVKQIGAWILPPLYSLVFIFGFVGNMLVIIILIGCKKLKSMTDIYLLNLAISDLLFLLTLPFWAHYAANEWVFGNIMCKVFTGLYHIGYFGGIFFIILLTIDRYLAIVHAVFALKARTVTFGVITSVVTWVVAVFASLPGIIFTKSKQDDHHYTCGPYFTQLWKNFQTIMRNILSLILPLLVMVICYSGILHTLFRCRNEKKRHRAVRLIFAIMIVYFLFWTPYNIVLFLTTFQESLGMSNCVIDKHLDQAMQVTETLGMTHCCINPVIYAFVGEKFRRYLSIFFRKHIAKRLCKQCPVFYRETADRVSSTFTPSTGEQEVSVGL
A short description of series [2]: Permeability across human Caco2 cells. It counts as ADME, cell-based. Particulars: Caco-2, read-out: permeability. (Caco-2 cells form a polarised layer with tight junctions and transporters.)
The target of series [3] is T1, C-C chemokine receptor type 1 (Homo sapiens) (UniProt P32246).
T1 sequence (whole entry): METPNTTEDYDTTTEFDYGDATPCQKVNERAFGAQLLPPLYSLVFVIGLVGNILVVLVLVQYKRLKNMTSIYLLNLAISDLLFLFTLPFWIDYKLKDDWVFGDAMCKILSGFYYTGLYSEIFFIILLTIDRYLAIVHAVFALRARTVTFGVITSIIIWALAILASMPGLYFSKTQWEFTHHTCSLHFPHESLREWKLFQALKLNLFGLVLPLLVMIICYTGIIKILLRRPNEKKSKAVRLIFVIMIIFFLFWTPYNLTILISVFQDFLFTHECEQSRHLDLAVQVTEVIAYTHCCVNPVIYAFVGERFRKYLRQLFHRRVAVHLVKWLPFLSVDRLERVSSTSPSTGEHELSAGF
Nature of the series: Inhibition of CCR1 at 1 uM. The essentials: (§1)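 Single-concentration screen at 1 μM against a broad panel of more than 50 targets (ion channels, transporters, chemokine receptors, other GPCRs), scored for significant inhibition.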

Series [4] can be described thus: Cmax in rat at 10 mg/kg, po. The class given is ADME, organism-based. Also on record: dose 10 mg/kg, route oral. Particulars: in vivo. In a few lines: (§2)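 Rats were dosed iv at 2 mg/kg and orally at 10 mg/kg. Plasma PK parameters derived: CL (L/h/kg), Vss (L/kg), t1/2 (h), Cmax (nM), Tmax (h), AUC (nM h) and oral F%.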
A further series deals with Rattus norvegicus. As to the kind of experiment: Clearance in rat at 2 mg/kg, iv. It counts as ADME, organism-based. The following applies: in vivo. Also on record: dose 2 mg/kg, route intravenous. The essentials: as §2
For series [5], the target named is T2, C-X-C chemokine receptor type 5 (Homo sapiens) (UniProt P32302).
T2 sequence (whole entry): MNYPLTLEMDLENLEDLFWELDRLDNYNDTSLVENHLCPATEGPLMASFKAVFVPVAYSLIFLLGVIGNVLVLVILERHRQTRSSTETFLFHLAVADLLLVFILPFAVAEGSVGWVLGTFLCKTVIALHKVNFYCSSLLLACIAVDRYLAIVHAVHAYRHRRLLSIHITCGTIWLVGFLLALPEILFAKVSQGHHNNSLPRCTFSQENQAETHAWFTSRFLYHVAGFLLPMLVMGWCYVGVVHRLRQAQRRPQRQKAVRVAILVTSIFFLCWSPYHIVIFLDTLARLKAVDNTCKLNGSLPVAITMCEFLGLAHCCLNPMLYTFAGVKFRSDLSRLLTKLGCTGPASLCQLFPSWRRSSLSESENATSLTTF
Nature of the series: Inhibition of CXCR5 at 1 uM. In a few lines: as §1

Another series deals with hERG (KCNH2) (Homo sapiens, UniProt Q12809). Nature of the series: Inhibition of human ERG at 10 uM by patch clamp assay.
Chain of hERG (KCNH2) (Q12809 whole entry): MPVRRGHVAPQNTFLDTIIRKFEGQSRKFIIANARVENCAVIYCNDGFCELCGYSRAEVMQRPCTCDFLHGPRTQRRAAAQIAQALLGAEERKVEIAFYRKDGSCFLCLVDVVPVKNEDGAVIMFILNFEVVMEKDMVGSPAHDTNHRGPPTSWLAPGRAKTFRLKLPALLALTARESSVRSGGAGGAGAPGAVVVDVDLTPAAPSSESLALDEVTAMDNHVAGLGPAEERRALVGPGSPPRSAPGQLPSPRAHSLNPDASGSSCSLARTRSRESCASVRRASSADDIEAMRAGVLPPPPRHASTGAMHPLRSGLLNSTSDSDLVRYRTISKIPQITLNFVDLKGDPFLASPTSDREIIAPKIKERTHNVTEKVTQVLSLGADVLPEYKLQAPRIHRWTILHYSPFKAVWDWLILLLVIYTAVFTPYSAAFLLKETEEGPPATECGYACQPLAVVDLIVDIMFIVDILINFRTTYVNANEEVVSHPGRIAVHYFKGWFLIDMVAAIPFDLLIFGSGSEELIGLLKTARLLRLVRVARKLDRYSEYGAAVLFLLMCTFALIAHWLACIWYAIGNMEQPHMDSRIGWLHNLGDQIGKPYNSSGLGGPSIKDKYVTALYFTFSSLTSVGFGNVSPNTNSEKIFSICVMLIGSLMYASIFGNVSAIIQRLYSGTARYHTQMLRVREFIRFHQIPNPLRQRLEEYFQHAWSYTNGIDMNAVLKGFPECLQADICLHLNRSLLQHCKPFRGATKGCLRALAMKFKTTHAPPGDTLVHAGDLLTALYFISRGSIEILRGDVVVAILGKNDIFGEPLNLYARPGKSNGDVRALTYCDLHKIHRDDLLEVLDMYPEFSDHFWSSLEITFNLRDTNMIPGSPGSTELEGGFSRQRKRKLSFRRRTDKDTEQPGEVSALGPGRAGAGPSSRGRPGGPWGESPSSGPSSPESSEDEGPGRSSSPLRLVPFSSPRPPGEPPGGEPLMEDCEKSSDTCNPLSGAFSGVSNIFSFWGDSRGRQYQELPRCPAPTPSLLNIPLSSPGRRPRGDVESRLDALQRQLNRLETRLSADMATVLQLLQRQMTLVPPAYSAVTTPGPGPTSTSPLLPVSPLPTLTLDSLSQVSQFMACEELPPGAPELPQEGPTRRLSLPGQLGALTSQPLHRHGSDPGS

The IC50 is the concentration that gives 50% inhibition. In general, inhibition refers to the change of the read-out against control, counted positive when it falls. What is called Cmax is the highest concentration seen after dosing. For the compound `O=C(NCC(=O)N1CC[C@H](N[C@H]2CC[C@@](O)(c3ccc(-c4ncccn4)cn3)CC2)C1)c1cccc(C(F)(F)F)c1` [PF-4136309], in series [1], half-maximal inhibition (IC50) required 16 nM. For the same compound, in series [2], the Papp worked out at 3.1 ×10⁻⁶ cm/s. The inhibition entry in series [3] and in series [5] was “inactive” each time. The highest level in series [4] (Cmax) was 610 nM. Besides, the CL in the series on Rattus norvegicus turned out to be 23.5 mL/min/kg. The compound also displayed an inhibition at 10 µM at hERG (KCNH2) of 35%.
